# Measured values as given in ChEMBL document CHEMBL4152358, “In vitro and in vivo anti-inflammatory properties of imine resveratrol analogues” (Bioorg Med Chem, 2018).
# pIC50: −log10 of the molar value. Calls of active or inactive are those of the source. No cut-off for these calls is given here.
# Tests used:
# [1] = tested on: RAW264.7; test: Immunomodulatory activity in LPS-stimulated mouse RAW264.7 cells assessed as decrease in MHC-2 expression at 50 uM incubated with LPS for 1 hr followed by compound addition measured after 24 hrs by flow cytometry; format: functional, cell-based
# Summary of the method: (§1)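 RAW 264.7 cells (4 x 10⁵/well, triplicate) given E. coli LPS 1 µg/mL for 1 h, then treated at 50 µM for 24 h. Cells Fc-blocked with anti-CD16/32 and stained with FITC anti-CD80, anti-CD86 or anti-MHC II (I-A^b). Two independent experiments.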
# [2] = tested on: Murine T-cell line; test: Antiproliferative activity against Con-A-induced T cells isolated from splenocytes of C57/BL6 mouse at 50 uM incubated with Con-A for 1 hr followed by compound addition measured after 72 hrs by MTT assay; format: functional, cell-based
# Summary of the method: (§2)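 C57BL/6 splenocytes (1x10⁵/well) cultured in RPMI 1640 with 10% FBS. Stimulated 1 h with Con A 5 µg/mL (T cells) or E. coli LPS 1 µg/mL (B cells) at 37°C, 5% CO₂. Treated at 50 µM and cultured 72 h more, then read by MTT. Expressed as % proliferation relative to untreated stimulated cells.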
# [3] = tested on: RAW264.7; test: Antiinflammatory activity in mouse RAW264.7 cells assessed as inhibition of LPS-induced TNFalpha production by measuring TNFalpha levels incubated with LPS for 1 hr followed by compound addition measured after 48 hrs by ELISA (reference value: 58.6 +/- 7.4 ng/ml); format: functional
# [4] = tested on: RAW264.7; test: Antiinflammatory activity in mouse RAW264.7 cells assessed as inhibition of LPS-induced IL-6 production by measuring IL-6 levels incubated with LPS for 1 hr followed by compound addition measured after 48 hrs by ELISA (reference value: 2.9 +/- 0.3 ng/ml); format: functional
# [5] = tested on: J774.A1; test: Antiinflammatory activity in mouse J774A.1 cells assessed as inhibition of LPS-induced IL-1beta production by measuring IL-1beta levels incubated with LPS for 1 hr followed by compound addition measured after 24 hrs by ELISA (reference value: 382.3 +/- 50 pg/ml); format: functional
# [6] = tested on: RAW264.7; test: Antiinflammatory activity in mouse RAW264.7 cells assessed as inhibition of LPS/IFNgamma-induced NO production by measuring NO levels incubated with LPS/IFNgamma for 1 hr followed by compound addition measured after 48 hrs by Griess assay (reference value: 55 +/- 2.6 microM); format: functional
# [7] = tested on: Mus musculus; test: Antiinflammatory activity in croton oil-induced Balb/c mouse ear edema model assessed as inhibition of leucocyte infiltration at 0.1 mg/ear administered topically immediately post croton oil treatment and measured after 4 hrs by hematoxylin and eosin staining based light microscopic method; format: functional, organism-based
# Summary of the method: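 Ear plugs from the 4 h croton oil edema test in Balb/c mice were fixed 24 h in 70% ethanol, kept in 10% formalin, paraffin-embedded and cut at 4 µm. Sections stained with H&E and leucocyte infiltration judged qualitatively by light microscopy at 400x.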
# [8] = tested on: RAW264.7; test: Antiinflammatory activity in mouse RAW264.7 cells assessed as inhibition of LPS-induced CCL-2 production by measuring CCL-2 levels incubated with LPS for 1 hr followed by compound addition measured after 48 hrs by ELISA (reference value: 12.73 +/- 0.10 ng/ml); format: functional
# [9] = tested on: RAW264.7; test: Immunomodulatory activity in LPS-stimulated mouse RAW264.7 cells assessed as decrease in CD86 expression at 50 uM incubated with LPS for 1 hr followed by compound addition measured after 24 hrs by flow cytometry; format: functional, cell-based; summary of the method: as §1
# [10] = tested on: RAW264.7; test: Immunomodulatory activity in LPS-stimulated mouse RAW264.7 cells assessed as decrease in CD80 expression at 50 uM incubated with LPS for 1 hr followed by compound addition measured after 24 hrs by flow cytometry; format: functional, cell-based; summary of the method: as §1
# [11] = Antioxidant activity assessed as DPPH radical scavenging activity after 30 mins by spectrophotometric method; format: functional
# Summary of the method: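 Left 30 min at room temperature in the dark and absorbance read at 510 nm. IC50 taken graphically from the linear range of the concentration versus scavenging plot. Run twice, each in triplicate.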
# [12] = tested on: Mus musculus; test: Effect on IL-1beta production in ear tissue of croton oil-induced Balb/c mouse ear edema model at 0.1 mg/ear administered topically immediately post croton oil treatment by ELISA; format: functional, organism-based
# Summary of the method: (§3)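 Half of each ear plug from the 4 h croton oil edema test (topical 0.1 mg/ear) was homogenized in extraction buffer (BSA 0.5%, PMSF 0.1%, […], EDTA 10mM, aprotinin 20kIU/ml) and spun at 440g for 15 min at 4 °C. IL-1β, IL-6 or CCL-2 in the supernatant measured by ELISA.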
# [13] = tested on: Mus musculus; test: Inhibition of myeloperoxidase activity in ear tissue of croton oil-induced Balb/c mouse ear edema model at 0.1 mg/ear administered topically immediately post croton oil treatment by spectrophotometric method; format: functional, organism-based
# Summary of the method: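 Ear tissue homogenized in PBS and the pellet resuspended in 0.5% HTAB, then given 3 freeze/thaw cycles. Cleared supernatant mixed 1:1 with 6 mM o-phenylenediamine in 10 mM citrate pH 4.5, with 20% H₂O₂ added. Stopped after 15 min with 1 M H₂SO₄ and read spectrophotometrically.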
# [14] = tested on: Mus musculus; test: Inhibition of CCL-2 production in ear tissue of croton oil-induced Balb/c mouse ear edema model at 0.1 mg/ear administered topically immediately post croton oil treatment by ELISA; format: functional, organism-based; summary of the method: as §3
# [15] = tested on: RAW264.7; test: Antiinflammatory activity in mouse RAW264.7 cells assessed as inhibition of LPS-induced IL-12 production by measuring IL-12 levels incubated with LPS for 1 hr followed by compound addition measured after 48 hrs by ELISA (reference value: 4839.2 +/- 2.2 pg/ml); format: functional
# [16] = tested on: B-cell line; test: Antiproliferative activity against LPS-induced B cells isolated from splenocytes of C57/BL6 mouse at 50 uM incubated with LPS for 1 hr followed by compound addition measured after 72 hrs by MTT assay; format: functional, cell-based; summary of the method: as §2
# [17] = tested on: Mus musculus; test: Antiinflammatory activity in Balb/c mouse ear edema model assessed as inhibition of croton oil-induced ear edema at 0.1 mg/ear administered topically immediately post croton oil treatment and measured after 4 hrs relative to control; format: functional
# Summary of the method: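 Female Balb/c mice 8–10 weeks old (n = 6/group). 20 µL of 2.5% v/v croton oil applied to the inner surface of the right ear, acetone vehicle to the left. Treatment given topically straight after, 0.1 mg/ear in 20 µL, with acetone as negative control. Killed at 4 h and 6 mm plugs taken from both ears. Edema read as right minus left ear plug weight, mean S.D.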
# [18] = tested on: RAW264.7; test: Antiinflammatory activity in mouse RAW264.7 cells assessed as inhibition of LPS/IFNgamma-induced NO production at 50 uM incubated with LPS/IFNgamma for 1 hr followed by compound addition measured after 48 hrs by Griess assay relative to control; format: functional
# [19] = tested on: Mus musculus; test: Inhibition of IL-6 production in ear tissue of croton oil-induced Balb/c mouse ear edema model at 0.1 mg/ear administered topically immediately post croton oil treatment by ELISA; format: functional, organism-based; summary of the method: as §3
# [20] = tested on: RAW264.7; test: Cytotoxicity against mouse RAW264.7 cells assessed as reduction in cell viability at 50 uM after 48 hrs by MTT assay; format: cell-based; settings: raw264.7, 48 h
# Summary of the method: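 RAW264.7 cells seeded at 2 x 10⁵/well and grown 24 h, then exposed to 25 or 50 µM (ethanol ≤1%) for 48 h. MTT 0.5 mg/mL added for 2 h at 37 °C, formazan dissolved in DMSO, OD read at 595 nm. Viability given relative to untreated control, mean SD.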
# [21] = tested on: Peritoneal macrophage; test: Cytotoxicity against C57/BL6 mouse peritoneal macrophages assessed as reduction in cell viability at 50 uM after 48 hrs by MTT assay; format: cell-based
pIC50 [11],Compound,Activity [1],Activity [2],Activity [3],Activity [4],Activity [5],Activity [6],Activity [8],Activity [10],Activity [15],Activity [16],inhibition at 50 µM [18],Activity [20],Activity [21],also measured
4.34,COc1ccc(/C=N/c2ccccc2O)cc1,inactive,Active,44.2 ng/mL,2.1 ng/mL,88.2 pg/mL,4.8 µM,7.9 ng/mL,Active,4.7 pg/mL,Active,90%,–,–,inhibition of leucocyte infiltration (qualitative) [7]: Active; Activity [9]: Active; Activity [12]: inactive; inhibition [13]: Active; inhibition [14]: Active; inhibition (INH) [17]: 40%; inhibition [19]: Active
–,O=C(O)c1ccc(/C=N/Nc2ccc([N+](=O)[O-])cc2[N+](=O)[O-])cc1,–,–,–,–,–,–,–,–,–,–,–,Toxic,Toxic,–
4.44,Oc1ccccc1/C=N/c1ccccc1O,inactive,Active,58.4 ng/mL,2.5 ng/mL,62.3 pg/mL,5.9 µM,7.2 ng/mL,inactive,5.5 pg/mL,Active,90%,–,–,–
4.46,COc1ccc(/C=N/c2ccccc2O)cc1O,inactive,–,60.5 ng/mL,2.4 ng/mL,120.3 pg/mL,8.1 µM,9.7 ng/mL,Active,7.7 pg/mL,–,90%,–,–,–
–,O=C(O)c1ccc(/C=N/Nc2ccccc2)cc1,–,–,–,–,–,–,–,–,–,–,–,Toxic,Toxic,–
–,COc1ccc(/C=N/Nc2ccc([N+](=O)[O-])cc2[N+](=O)[O-])cc1O,–,–,–,–,–,–,–,–,–,–,–,Toxic,Toxic,–
4.44,O=C(O)c1ccc(/C=N/c2ccccc2O)cc1,inactive,Active,30.6 ng/mL,2.2 ng/mL,53.4 pg/mL,9.5 µM,3.7 ng/mL,Active,12.7 pg/mL,Active,90%,–,–,inhibition of leucocyte infiltration (qualitative) [7]: Active; Activity [9]: Active; Activity [12]: inactive; inhibition [13]: Active; inhibition [14]: Active; inhibition (INH) [17]: 40%; inhibition [19]: Active
